Experimental data: ChEMBL document CHEMBL3272036, “Reactions of 2-acyloxyisobutyryl halides with nucleosides. Synthesis and biological evaluation of some 3"-acyl and 3',5'-diacyl derivatives of 1-beta-D-arabinofuranosylcytosine” (J Med Chem, 1976)
In brackets after ≈: the same amount, converted by molar mass. Activity calls are given as the source filed them. No cut-off for these calls is given here.

Experiments:
HeLa = assay: Cytotoxicity against human HeLa cells after 48 hrs by Coulter counter analysis; type: functional; conditions: read-out: ED50 (the source's name)
Herpesviridae sp. = assay: Antiviral activity against Herpes Simplex virus HF infected in African green monkey BGM cells assessed as plaque reduction measured on day 5 by disk diffusion assay; type: functional; conditions: 120 h, read-out: ED50 (the source's name)
Vaccinia virus = assay: Antiviral activity against Vaccinia virus IHD infected in African green monkey BGM cells assessed as plaque reduction measured on day 5 by disk diffusion assay; type: functional; conditions: Orthopoxvirus vaccinia, 120 h, read-out: ED50 (the source's name)
L1210 [1] = assay: Antitumor activity against mouse L1210 cells allografted in BDF1 mouse assessed as increase in life span at 200 mg/kg, ip administered as single dose relative to vehicle-treated control; type: functional; conditions: route intraperitoneal
Method in brief: (§1)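 Single intraperitoneal injection given 24 h after the leukemic cells were introduced, at 100, 200, 500 or 1000 mg/kg. Read-out is % increase in life span (ILS), with the count of 30-day survivors per group recorded (group sizes 7–8 mice).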

L1210 [2] = assay: Antitumor activity against mouse L1210 cells allografted in BDF1 mouse assessed as survival at 200 mg/kg, ip administered as single dose measured on day 30 relative to vehicle-treated control; type: functional, organism-based; set-up: dose 200 mg/kg
Method in brief: (§2)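 Leukemic L1210 cells were introduced into mice. Each compound was then given as a single intraperitoneal injection 24 h later. Activity is expressed as % increase in life span (ILS), with the count of 30-day survivors per group. Doses tested were 100, 200, 500 and 1000 mg/kg.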

L1210 [3] = assay: Antitumor activity against mouse L1210 cells allografted in BDF1 mouse assessed as increase in life span at 1000 mg/kg, ip administered as single dose relative to vehicle-treated control; type: functional; conditions: route intraperitoneal; method in brief: as §1
L1210 [4] = assay: Antitumor activity against mouse L1210 cells allografted in BDF1 mouse assessed as increase in life span at 500 mg/kg, ip administered as single dose relative to vehicle-treated control; type: functional; conditions: route intraperitoneal; method in brief: as §1
L1210 [5] = assay: Antitumor activity against mouse L1210 cells allografted in BDF1 mouse assessed as survival at 500 mg/kg, ip administered as single dose measured on day 30 relative to vehicle-treated control; type: functional, organism-based; set-up: dose 500 mg/kg; method in brief: as §2
L1210 [6] = assay: Antitumor activity against mouse L1210 cells allografted in BDF1 mouse assessed as increase in life span at 100 mg/kg, ip administered as single dose relative to vehicle-treated control; type: functional; conditions: route intraperitoneal; method in brief: as §1
L1210 [7] = assay: Antitumor activity against mouse L1210 cells allografted in BDF1 mouse assessed as survival at 100 mg/kg, ip administered as single dose measured on day 30 relative to vehicle-treated control; type: functional, organism-based; set-up: dose 100 mg/kg; method in brief: as §2
L1210 [8] = assay: Antitumor activity against mouse L1210 cells allografted in BDF1 mouse assessed as survival at 1000 mg/kg, ip administered as single dose measured on day 30 relative to vehicle-treated control; type: functional, organism-based; set-up: dose 1000 mg/kg; method in brief: as §2

| SMILES | EC50 (HeLa) [µg/mL] | EC50 (Herpesviridae sp.) [nM] | EC50 (Vaccinia virus) [nM] | ILS at 200 mg/kg (L1210 [1]) [%] | Activity (L1210 [2]) | ILS at 1000 mg/kg (L1210 [3]) [%] | ILS at 500 mg/kg (L1210 [4]) [%] | Activity (L1210 [5]) | ILS at 100 mg/kg (L1210 [6]) [%] | Activity (L1210 [7]) | Activity (L1210 [8]) |
| --- | --- | --- | --- | --- | --- | --- | --- | --- | --- | --- | --- |
| Cl.Nc1ccn([C@@H]2O[C@H](CO)[C@@H](OC(=O)Cc3ccccc3)[C@@H]2O)c(=O)n1 | 0.11 | 1500 | 460 | 8 | inactive | – | – | – | – | – | – |
| C=CCCCCCCCCC(=O)O[C@H]1[C@H](O)[C@H](n2ccc(N)nc2=O)O[C@@H]1CO | 0.05 (≈ 0.122 µM) | 440 | 110 | 49 | inactive | > 52 | > 191 | – | – | – | – |
| CCCCCCCCCCC(=O)OC[C@H]1O[C@@H](n2ccc(N)nc2=O)[C@@H](O)[C@@H]1OC(=O)CCCCCCCCCC | 0.4 (≈ 0.69 µM) | 780 | 300 | > 300 | inactive | – | 117 | Active | > 280 | – | – |
| CCCC(=O)O[C@H]1[C@H](O)[C@H](n2ccc(N)nc2=O)O[C@@H]1CO | 0.11 (≈ 0.351 µM) | 2800 | 1200 | 13 | inactive | – | 22 | inactive | – | – | – |
| CCCCCCCCCCCC(=O)OC[C@H]1O[C@@H](n2ccc(N)nc2=O)[C@@H](O)[C@@H]1OC(=O)CCCCCCCCCCC | 0.5 (≈ 0.823 µM) | 7200 | 2050 | > 285 | Active | > 260 | – | – | – | – | – |
| CCCCCCCC/C=C/CCCCCCCC(=O)O[C@H]1[C@H](O)[C@H](n2ccc(N)nc2=O)O[C@@H]1CO | 0.05 (≈ 0.0985 µM) | 1500 | 940 | > 258 | – | – | – | – | > 246 | – | – |
| CCCCCCCC/C=C\CCCCCCCCCCCC(=O)OC[C@H]1O[C@@H](n2ccc(N)nc2=O)[C@@H](O)[C@@H]1OC(=O)CCCCCCCCCCC/C=C\CCCCCCCC | > 10 | > 30000 | > 30000 | 86 | inactive | – | – | – | 58 | inactive | – |
| CCCCCCCCCCCCCCCCCC(=O)O[C@H]1[C@H](O)[C@H](n2ccc(N)nc2=O)O[C@@H]1CO | 0.13 (≈ 0.255 µM) | 700 | 380 | > 228 | – | -23 | – | – | > 219 | Active | inactive |
| CCCCCCCCCCCCCC(=O)O[C@H]1[C@H](O)[C@H](n2ccc(N)nc2=O)O[C@@H]1CO | 0.08 (≈ 0.176 µM) | 640 | 180 | > 284 | Active | -23 | -21 | inactive | > 266 | – | inactive |
| CCCCCCCCC(=O)O[C@H]1[C@H](O)[C@H](n2ccc(N)nc2=O)O[C@@H]1CO | 0.05 (≈ 0.13 µM) | 300 | 100 | 59 | inactive | > 142 | > 189 | – | – | – | – |
| CCCCCCCC(=O)OC[C@H]1O[C@@H](n2ccc(N)nc2=O)[C@@H](O)[C@@H]1OC(=O)CCCCCCC.Cl | 0.13 | 2600 | 220 | 20 | inactive | 46 | – | – | -28 | inactive | inactive |
| CCCC(=O)OC[C@H]1O[C@@H](n2ccc(N)nc2=O)[C@@H](O)[C@@H]1OC(=O)CCC | 0.11 (≈ 0.287 µM) | 5200 | 1150 | 8 | inactive | – | – | – | 14 | inactive | – |
| CCCCCCC/C=C\C(=O)O[C@H]1[C@H](O)[C@H](n2ccc(N)nc2=O)O[C@@H]1CO.Cl | 0.06 | 230 | 110 | 22 | inactive | – | – | – | – | – | – |
| CCCCCCCCCCCCCCCC(=O)OC[C@H]1O[C@@H](n2ccc(N)nc2=O)[C@@H](O)[C@@H]1OC(=O)CCCCCCCCCCCCCCC | > 10 | > 30000 | 30000 | > 255 | – | > 237 | – | – | – | – | – |
